We go through 14 compounds from PubChem BioAssay.

A short description of experiment [1]: Her2 expression decrease, cell viability multiplex – SKBR3 breast tumor cells, AlphaScreen, ATP viability, primary screen (AID 461;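 active = Her2 level under about 52% in both replicate screens, with viability over 70% of control, limit read from the data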;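 as to Her2 level: lower value means less Her2 protein in the cells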;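 as to viability: percent of carrier control wells set as 100% viability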). Conditions: SKBR3 Her2 protein level, 18-24 h, measured here: SKBR3 viability, ATP luminescence, at 10 µM.
For experiment [2], the target named is Receptor tyrosine-protein kinase erbB-2 (Homo sapiens) (UniProt P04626). Described as above. Conditions: 18-24 h, at 10 µM, stronger effect = lower value.
Sequence of Receptor tyrosine-protein kinase erbB-2 (Homo sapiens) (P04626 whole entry, looked up): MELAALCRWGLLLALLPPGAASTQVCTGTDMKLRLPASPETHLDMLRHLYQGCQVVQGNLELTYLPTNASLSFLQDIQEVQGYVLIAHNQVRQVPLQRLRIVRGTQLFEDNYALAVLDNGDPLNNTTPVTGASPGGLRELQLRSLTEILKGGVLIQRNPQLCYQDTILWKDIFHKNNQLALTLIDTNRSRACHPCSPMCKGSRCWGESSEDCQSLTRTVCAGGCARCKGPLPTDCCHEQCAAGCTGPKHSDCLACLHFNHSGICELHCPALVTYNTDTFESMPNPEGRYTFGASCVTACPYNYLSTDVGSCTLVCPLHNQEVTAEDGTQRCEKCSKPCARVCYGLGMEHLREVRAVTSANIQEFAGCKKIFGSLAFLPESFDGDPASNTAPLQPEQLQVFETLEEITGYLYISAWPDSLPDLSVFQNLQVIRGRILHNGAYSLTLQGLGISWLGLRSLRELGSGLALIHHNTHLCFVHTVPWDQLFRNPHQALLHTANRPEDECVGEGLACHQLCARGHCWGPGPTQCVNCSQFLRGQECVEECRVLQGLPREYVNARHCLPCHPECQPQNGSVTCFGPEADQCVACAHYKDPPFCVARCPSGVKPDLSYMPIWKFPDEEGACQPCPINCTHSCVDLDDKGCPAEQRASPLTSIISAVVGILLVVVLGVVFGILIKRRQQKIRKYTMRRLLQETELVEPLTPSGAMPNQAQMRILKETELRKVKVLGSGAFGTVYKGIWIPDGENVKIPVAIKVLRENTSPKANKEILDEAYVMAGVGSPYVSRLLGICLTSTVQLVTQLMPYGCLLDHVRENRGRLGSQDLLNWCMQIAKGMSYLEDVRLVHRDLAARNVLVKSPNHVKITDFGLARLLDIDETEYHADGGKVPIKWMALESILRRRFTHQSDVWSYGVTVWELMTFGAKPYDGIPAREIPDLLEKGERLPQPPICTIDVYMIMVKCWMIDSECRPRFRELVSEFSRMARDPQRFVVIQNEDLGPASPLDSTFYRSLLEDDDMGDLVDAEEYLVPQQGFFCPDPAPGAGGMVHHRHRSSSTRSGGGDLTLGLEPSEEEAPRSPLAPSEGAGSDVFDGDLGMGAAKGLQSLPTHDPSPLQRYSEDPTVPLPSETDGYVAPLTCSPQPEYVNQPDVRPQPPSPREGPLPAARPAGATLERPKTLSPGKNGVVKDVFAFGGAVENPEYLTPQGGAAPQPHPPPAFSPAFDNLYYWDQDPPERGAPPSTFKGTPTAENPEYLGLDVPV
The nature of experiment [3]: reduced viability of SK-BR-3 breast cancer cells – cell-based, 24 h, human, pilot screen (AID 572).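 Also: compound exposure lasted between 18 and 24 h rather than exactly 24 h; 100% = carrier-treated control wells.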 Conditions: SK-BR-3 viability, CellTiter-Glo luminescence, at 10 µM, stronger effect = lower value.
Experiment [4] is described as follows: HUVEC growth inhibition – cell-based, human, primary screen (AID 575;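 active = viability at or below 30% in both replicate assays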;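 also: 100% = median of untreated cell wells with 0.1% DMSO on each plate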). The following applies: HUVEC proliferation, CellTiter-Glo luminescence, 72 h; at 10 µM; stronger effect = lower value. A digest of the protocol:
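Assay system: primary human umbilical vein endothelial cells / Buffer or medium: endothelial basal medium with 2% FBS plus growth supplements / Compound dosing: one dose, 10 µM final, 0.1% DMSO / Timing: 72 h treatment at 37 °C / Signal: CTG luminescence / Benchmarks: 32 DMSO-only cell-control wells (high), 32 MePR drug-control wells (low) per plate / Plate: collagen-coated 384-well format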

Experiment [5] is described as follows: H69AR cell proliferation blockers – human, duplicate replicates, primary screen (AID 580;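 active = viability at or under a set limit in both replicates, limit being median viability minus 3 SD, cut at about 48% in these data, passing the limit was not always enough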;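 also: 100% = mean luminescence of untreated wells and 0% = no signal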). The following applies: H69AR lung tumor cells viability, ATP luminescence, 72 h; at 10 µM; stronger effect = lower value.
Experiment [6] in a line: MRP1 drug-resistance reversers in H69AR cells – cell-based, doxorubicin co-treatment, pilot screen (AID 601;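 active = viability loss from added drug above about 55%, and viability with drug at most 40%, in both replicates, limit read from the data, passing the limit was not always enough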). Conditions: CellTiter-Glo, 72 h, at 10 µM; for differential viability (reversal): stronger effect = higher value.
Experiment [7] in a line: yeast transport mutant growth inhibition pilot in 384-well plates, post-Golgi transport modulator project (AID 636; in the data active = inhibition above about 31%). Conditions: absorbance 615 nm, about 18 h, stronger effect = higher value.
Experiment [8] is described as follows: growth suppression of yeast trafficking mutant, preliminary HTS, modulators of trafficking downstream of Golgi apparatus project, 1536-format plate, OD 615 nm (AID 637; in the data active = inhibition above about 30%). The following applies: yeast transport mutant growth, absorbance 615 nm, 18 h; stronger effect = higher value.
Where [9] appears, read: H69AR cells + 2 uM doxorubicin, measured here: viability with 2 uM doxorubicin, stronger effect = lower value.
[10] abbreviates: H69AR cells, compound alone cytotoxicity.

The source made the active and inactive calls.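 The calls were made as follows, unless noted: active = viability at or below 10% of carrier control in both of two separate runs; inconclusive = viability at or below 10% in only one of the two runs; inactive = the rest.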

As for `CCCOc1nc(N)c(C#N)c(-c2ccccc2F)c1C#N`, the viability in experiment [1] was 98.5%; in experiment [3] it was 98.5% (inactive); in experiment [4] it was 82.6% (inactive); in experiment [5], 89.7% (inactive); in experiment [6] (setting [9]) it was 60.7%; in experiment [6] (setting [10]), 89.7%. In addition, the Her2 level in experiment [2] is 114% (inactive). For the same compound, the differential viability (reversal) in experiment [6] (H69AR cells + 2 uM doxorubicin) is 29% (inactive). The inhibition in experiment [7] is -2.53% (inactive); in experiment [8] it was -9.52% (inactive).
As for `CCOc1ccccc1N(C(=O)Cn1nnnc1-c1ccc(C)o1)C(CC)C(=O)NC(C)(C)C` (stereo not given), the viability in experiment [1] is 88.5%; in experiment [3] it was 88.5% (inactive); in experiment [4] it was 120% (inactive); in experiment [5], 88.5% (inactive); in experiment [6] (setting [9]), 103%; in experiment [6] (setting [10]), 88.5%. In addition, the Her2 level in experiment [2] was 105% (inactive). Further, in experiment [6] (H69AR cells + 2 uM doxorubicin), the differential viability (reversal) is -14.7% (inactive). The figures for the inhibition in experiment [7] and in experiment [8] were 1.51% (inactive) and 4.6% (inactive), respectively.
Consider `O=C1CCc2nc3sc4c(c3c(=O)n2N1)CCCC4`, for which the viability in experiment [1] was 86.5%; in experiment [3], 86.5% (inactive); in experiment [4] it was 85.9% (inactive); in experiment [5], 91.3% (inactive); in experiment [6] (setting [9]), 90.2%; in experiment [6] (setting [10]) it was 91.3%. Besides, in experiment [2], the Her2 level was 100% (inactive). Besides, the differential viability (reversal) in experiment [6] (H69AR cells + 2 uM doxorubicin) is 1.12% (inactive). Also, the inhibition is -1.05% (inactive) in experiment [7] and -7.14% (inactive) in experiment [8].
Take `Cc1cc(NC(=O)Cn2cnc3c(cnn3C(C)(C)C)c2=O)no1`: the viability in experiment [1] is 91.5%; in experiment [3] it was 91.5% (inactive); in experiment [4], 102% (inactive); in experiment [5] it was 91.9% (inactive); in experiment [6] (setting [9]) it was 89.8%; in experiment [6] (setting [10]) it was 91.9%. In addition, the Her2 level in experiment [2] was 100% (inactive). For the same compound, the differential viability (reversal) in experiment [6] (H69AR cells + 2 uM doxorubicin) is 2.12% (inactive). Also, the inhibition is 0.66% (inactive) in experiment [7] and -5.16% (inactive) in experiment [8].
Consider `O=C(CN1C(=O)C2CC=C(Cl)CC2C1=O)Nc1ccc(C(=O)O)cc1` (stereo not given), for which the viability in experiment [1] was 127%; in experiment [3], 127% (inactive); in experiment [4] it was 99.1% (inactive); in experiment [5], 94.7% (inactive); in experiment [6] (setting [9]), 95.4%; in experiment [6] (setting [10]) it was 94.7%. In experiment [2], the Her2 level was 101% (inactive). In experiment [6] (H69AR cells + 2 uM doxorubicin), the differential viability (reversal) is -0.64% (inactive). Further, the results for the inhibition in experiment [7] and in experiment [8] were -3.55% (inactive) and -0.16% (inactive), respectively.
For `O=C(Nc1ccc(Br)cc1F)c1sccc1-n1cccc1`, the viability is 87.5% in experiment [1]; 87.5% (inactive) in experiment [3]; 93.5% (inactive) in experiment [4]; 83.1% (inactive) in experiment [5]; 81.7% in experiment [6] (setting [9]); 83.1% in experiment [6] (setting [10]). Moreover, the Her2 level in experiment [2] is 72.5% (inactive). In experiment [6] (H69AR cells + 2 uM doxorubicin), the differential viability (reversal) is 1.42% (inactive). In addition, the inhibition in experiment [7] was -5.66% (inactive); in experiment [8] it was -8.67% (inactive).
With `COC(=O)c1c(NC(=O)c2ccc(S(=O)(=O)N3CCOCC3)cc2)sc2c1CCN(C)C2`, the viability in experiment [1] is 96%; in experiment [3], 96% (inactive); in experiment [4] it was 94.8% (inactive); in experiment [5] it was 90% (inactive); in experiment [6] (setting [9]), 95.3%; in experiment [6] (setting [10]), 90%. Also, in experiment [2], the Her2 level is 106% (inactive). Besides, the differential viability (reversal) in experiment [6] (H69AR cells + 2 uM doxorubicin) is -5.3% (inactive). Moreover, the inhibition in experiment [7] is -5.26% (inactive); in experiment [8], -7.46% (inactive).
Regarding `COc1ccc(CN(C(=O)c2cccs2)c2nccs2)cc1OC`, the viability is 74% in experiment [1]; 74% (inactive) in experiment [3]; 90.4% (inactive) in experiment [4]; 94.6% (inactive) in experiment [5]; 99.6% in experiment [6] (setting [9]); 94.6% in experiment [6] (setting [10]). Besides, the Her2 level in experiment [2] is 68.5% (inactive). Besides, the differential viability (reversal) in experiment [6] (H69AR cells + 2 uM doxorubicin) was -4.98% (inactive). The inhibition was -4.46% (inactive) in experiment [7] and -0.98% (inactive) in experiment [8].
For the compound `CN(C)c1ccc(/C=C/c2ccncc2)cc1`, the viability in experiment [1] was 96%; in experiment [3], 96% (inactive); in experiment [4], 89.9% (inactive); in experiment [5], 90.5% (inactive); in experiment [6] (setting [9]), 90.1%; in experiment [6] (setting [10]), 90.5%. For the same compound, the Her2 level in experiment [2] is 152% (inactive). Moreover, the differential viability (reversal) in experiment [6] (H69AR cells + 2 uM doxorubicin) was 0.41% (inactive). Further, the inhibition is 3.03% (inactive) in experiment [7] and 4% (inactive) in experiment [8].
In the case of `COc1ccc(OC(C)C(=O)N2CC(C)OC(C)C2)cc1` (stereo not given), the viability in experiment [1] is 100%; in experiment [3] it was 100% (inactive); in experiment [4] it was 97.3% (inactive); in experiment [5], 100% (inactive); in experiment [6] (setting [9]), 101%; in experiment [6] (setting [10]) it was 100%. The Her2 level in experiment [2] is 102% (inactive). Further, in experiment [6] (H69AR cells + 2 uM doxorubicin), the differential viability (reversal) was -1.02% (inactive). Also, the inhibition is -5% (inactive) in experiment [7] and 0.16% (inactive) in experiment [8].
In the case of `Cc1nc2sc(C(c3ccccc3)N3CCN(c4ccccc4F)CC3)c(O)n2n1` (stereo not given), the viability in experiment [1] was 91.5%; in experiment [3], 91.5% (inactive); in experiment [4], 97.6% (inactive); in experiment [5], 100% (inactive); in experiment [6] (setting [9]) it was 98.1%; in experiment [6] (setting [10]), 100%. In experiment [2], the Her2 level was 93.5% (inactive). Also, the differential viability (reversal) in experiment [6] (H69AR cells + 2 uM doxorubicin) was 2.07% (inactive). In addition, the inhibition is 0% (inactive) in experiment [7] and -7.7% (inactive) in experiment [8].
As to `O=C1CC(N2CCN(C3CCc4ccccc4C3)CC2)C(=O)N1c1ccccc1` (stereo not given), the viability in experiment [1] is 89.5%; in experiment [3], 89.5% (inactive); in experiment [4], 102% (inactive); in experiment [5], 91.6% (inactive); in experiment [6] (setting [9]), 90%; in experiment [6] (setting [10]), 91.6%. Moreover, the Her2 level in experiment [2] was 97.5% (inactive). For the same compound, the differential viability (reversal) in experiment [6] (H69AR cells + 2 uM doxorubicin) is 1.58% (inactive). The figures for the inhibition in experiment [7] and in experiment [8] were -1.95% (inactive) and 3.93% (inactive), respectively.
As to `CCSc1nnc(-c2cccs2)o1`, the viability in experiment [1] is 89%; in experiment [3] it was 89% (inactive); in experiment [4], 87.3% (inactive); in experiment [5], 92.3% (inactive); in experiment [6] (setting [9]), 96.6%; in experiment [6] (setting [10]), 92.3%. Further, the Her2 level in experiment [2] is 106% (inactive). Also, the differential viability (reversal) in experiment [6] (H69AR cells + 2 uM doxorubicin) is -4.3% (inactive). Further, the inhibition in experiment [7] was -0.13% (inactive); in experiment [8], -2.83% (inactive).
Regarding `Cc1nc(SCC(=O)Nc2ccccc2C(F)(F)F)c2c(=O)n(C)c(=O)n(C)c2n1`, the viability in experiment [1] was 87%; in experiment [3], 87% (inactive); in experiment [4], 80.3% (inactive); in experiment [5] it was 74% (inactive); in experiment [6] (setting [9]) it was 76.3%; in experiment [6] (setting [10]), 74%. The Her2 level in experiment [2] was 85% (inactive). The differential viability (reversal) in experiment [6] (H69AR cells + 2 uM doxorubicin) is -2.32% (inactive). In addition, the figures for the inhibition in experiment [7] and in experiment [8] were -3.87% (inactive) and 3.61% (inactive), respectively.
